Reference: ChEMBL document CHEMBL1153988 (J Med Chem, 2009)
Calls of active or inactive are those of the source. No cut-off for these calls is given here.

Key:
[1] = species on record: Rattus norvegicus; assay: Protective index, ratio of TD50 for albino Sprague-Dawley rat to ED50 for maximal electroshock-induced albino Sprague-Dawley rat seizure model; format: functional
Outline: (§1)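 Protective index is the rat TD50 (minimal motor impairment) divided by the ED50 in the MES or sc pentylenetetrazol test. Male Sprague-Dawley rats were dosed orally in 0.5% methylcellulose, and both values came from probit analysis.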

[2] = system: Rattus norvegicus; assay: Anticonvulsant activity in albino Sprague-Dawley rat assessed as protection against maximal electroshock-induced seizures at 50 mg/kg, po after 1 hr; format: functional
Outline: (§2)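 Adult male Sprague-Dawley albino rats (100-150 g) dosed orally with compound suspended in 0.5% methylcellulose (0.04 mL per 10 g). Maximal electroshock challenge at the stated time. Protection is scored in 25% steps as the fraction of animals protected, with neurotoxicity recorded in parallel.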

[3] = system: Rattus norvegicus; assay: Anticonvulsant activity in po dosed albino Sprague-Dawley rat assessed as protection against maximal electroshock-induced seizures; format: functional
[4] = Neurotoxicity in po dosed albino Sprague-Dawley rat assessed as minimal motor impairment; format: toxicity, organism-based; conditions: in vivo
Outline: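 Rats: male Sprague-Dawley (100-150 g), oral dosing in 0.5% methylcellulose. Doses were varied to give four points between no minimal motor impairment and all animals impaired. TD50 and 95% confidence intervals came from probit analysis.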

[5] = system: Mus musculus; assay: Anticonvulsant activity in CF1 albino mouse assessed as protection against scMet-induced seizures at 30 mg/kg, ip after 4 hrs; format: functional, organism-based; set-up: dose 30 mg/kg
Outline: (§3)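 Adult male CF no. 1 albino mice (18-25 g) dosed intraperitoneally with compound suspended in 0.5% methylcellulose (0.01 mL/g). Convulsant challenge given subcutaneously as a 0.85% pentylenetetrazol solution in 0.9% saline. Read-out is animals protected over animals tested, with neurotoxicity scored in parallel.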

[6] = system: Mus musculus; assay: Anticonvulsant activity in CF1 albino mouse assessed as protection against scMet-induced seizures at 300 mg/kg, ip after 0.5 hrs; format: functional, organism-based; set-up: dose 300 mg/kg; outline: as §3
[7] = system: Mus musculus; assay: Anticonvulsant activity in CF1 albino mouse assessed as protection against maximal electroshock-induced seizures at 300 mg/kg, ip after 4 hrs; format: functional, organism-based; set-up: dose 300 mg/kg
Outline: (§4)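 Adult male CF no. 1 albino mice (18-25 g). Test compound suspended in 0.5% methylcellulose and given intraperitoneally at 0.01 mL/g body weight. Maximal electroshock challenge at the stated time. Read-out is the number of animals protected over the number tested; neurotoxicity is scored in parallel.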

[8] = system: Mus musculus; assay: Anticonvulsant activity in CF1 albino mouse assessed as protection against maximal electroshock-induced seizures at 100 mg/kg, ip after 4 hrs; format: functional, organism-based; set-up: dose 100 mg/kg; outline: as §4
[9] = system: Mus musculus; assay: Neurotoxicity in CF1 albino mouse at 300 mg/kg, ip after 0.5 hrs; format: toxicity, organism-based; set-up: dose 300 mg/kg, route intraperitoneal; conditions: in vivo
Outline: (§5)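 Male CF no. 1 albino mice (18-25 g) received a single ip dose as a suspension in 0.5% methylcellulose. The read-out was the number of animals showing neurotoxicity (minimal motor impairment) over the number tested.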

[10] = system: Rattus norvegicus; assay: Anticonvulsant activity in albino Sprague-Dawley rat assessed as protection against scMet-induced seizures at 50 mg/kg, po after 1 hr; format: functional
Outline: (§6)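 Male Sprague-Dawley albino rats (100-150 g) were given the compound orally as a suspension in 0.5% methylcellulose. Seizures were induced by subcutaneous pentylenetetrazol, dissolved in 0.9% saline as a 2.82% solution. The read-out was animals protected over animals tested.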

[11] = system: Rattus norvegicus; assay: Anticonvulsant activity in albino Sprague-Dawley rat assessed as protection against scMet-induced seizures at 50 mg/kg, po after 15 mins; format: functional; outline: as §6
[12] = system: Mus musculus; assay: Neurotoxicity in CF1 albino mouse at 30 mg/kg, ip after 0.5 hrs; format: toxicity, organism-based; set-up: dose 30 mg/kg, route intraperitoneal; conditions: in vivo; outline: as §5
[13] = system: Rattus norvegicus; assay: Anticonvulsant activity in po dosed albino Sprague-Dawley rat assessed as protection against scMet-induced seizures; format: functional
Outline: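 Male Sprague-Dawley albino rats (100-150 g) were dosed orally in 0.5% methylcellulose and tested by MES or by sc pentylenetetrazol (2.82% in 0.9% saline). Doses were varied to give 3-4 points between 0% and 100% protection. ED50 and 95% confidence intervals came from probit analysis.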

[14] = system: Rattus norvegicus; assay: Anticonvulsant activity in albino Sprague-Dawley rat assessed as protection against scMet-induced seizures at 50 mg/kg, po after 30 mins; format: functional; outline: as §6
[15] = system: Mus musculus; assay: Anticonvulsant activity in CF1 albino mouse assessed as protection against scMet-induced seizures at 30 mg/kg, ip after 0.5 hrs; format: functional, organism-based; set-up: dose 30 mg/kg; outline: as §3
[16] = system: Mus musculus; assay: Anticonvulsant activity in CF1 albino mouse assessed as protection against scMet-induced seizures at 100 mg/kg, ip after 4 hrs; format: functional, organism-based; set-up: dose 100 mg/kg; outline: as §3
[17] = system: Mus musculus; assay: Neurotoxicity in CF1 albino mouse at 300 mg/kg, ip after 4 hrs; format: toxicity, organism-based; set-up: dose 300 mg/kg, route intraperitoneal; conditions: in vivo; outline: as §5
[18] = system: Mus musculus; assay: Anticonvulsant activity in CF1 albino mouse assessed as protection against maximal electroshock-induced seizures at 30 mg/kg, ip after 4 hrs; format: functional, organism-based; set-up: dose 30 mg/kg; outline: as §4
[19] = system: Mus musculus; assay: Anticonvulsant activity in CF1 albino mouse assessed as protection against maximal electroshock-induced seizures at 100 mg/kg, ip after 0.5 hrs; format: functional, organism-based; set-up: dose 100 mg/kg; outline: as §4
[20] = system: Mus musculus; assay: Anticonvulsant activity in CF1 albino mouse assessed as protection against scMet-induced seizures at 100 mg/kg, ip after 0.5 hrs; format: functional, organism-based; set-up: dose 100 mg/kg; outline: as §3
[21] = system: Mus musculus; assay: Anticonvulsant activity in CF1 albino mouse assessed as protection against maximal electroshock-induced seizures at 30 mg/kg, ip after 0.5 hrs; format: functional, organism-based; set-up: dose 30 mg/kg; outline: as §4
[22] = system: Rattus norvegicus; assay: Anticonvulsant activity in albino Sprague-Dawley rat assessed as protection against scMet-induced seizures at 50 mg/kg, po after 2 hrs; format: functional; outline: as §6
[23] = species on record: Rattus norvegicus; assay: Protective index, ratio of TD50 for albino Sprague-Dawley rat to ED50 for scMet-induced albino Sprague-Dawley rat seizure model; format: functional; outline: as §1
[24] = system: Rattus norvegicus; assay: Neurotoxicity in albino Sprague-Dawley rat assessed as minimal motor impairment at 200 mg/kg, po; format: toxicity, organism-based; set-up: dose 200 mg/kg, route oral; conditions: in vivo
Outline: (§7)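 Neurotoxicity was scored in male Sprague-Dawley albino rats (100-150 g) dosed orally with a suspension in 0.5% methylcellulose. The read-out was the fraction of animals showing neurotoxicity (minimal motor impairment).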

[25] = system: Rattus norvegicus; assay: Anticonvulsant activity in albino Sprague-Dawley rat assessed as protection against maximal electroshock-induced seizures at 50 mg/kg, po after 2 hrs; format: functional; outline: as §2
[26] = system: Rattus norvegicus; assay: Anticonvulsant activity in albino Sprague-Dawley rat assessed as protection against maximal electroshock-induced seizures at 50 mg/kg, po after 30 mins; format: functional; outline: as §2
[27] = system: Rattus norvegicus; assay: Anticonvulsant activity in albino Sprague-Dawley rat assessed as protection against maximal electroshock-induced seizures at 50 mg/kg, po after 15 mins; format: functional; outline: as §2
[28] = system: Mus musculus; assay: Neurotoxicity in CF1 albino mouse at 30 mg/kg, ip after 4 hrs; format: toxicity, organism-based; set-up: dose 30 mg/kg, route intraperitoneal; conditions: in vivo; outline: as §5
[29] = system: Mus musculus; assay: Neurotoxicity in CF1 albino mouse at 100 mg/kg, ip after 4 hrs; format: toxicity, organism-based; set-up: dose 100 mg/kg, route intraperitoneal; conditions: in vivo; outline: as §5
[30] = system: Mus musculus; assay: Anticonvulsant activity in CF1 albino mouse assessed as protection against scMet-induced seizures at 300 mg/kg, ip after 4 hrs; format: functional, organism-based; set-up: dose 300 mg/kg; outline: as §3
[31] = system: Rattus norvegicus; assay: Anticonvulsant activity in albino Sprague-Dawley rat assessed as protection against scMet-induced seizures at 50 mg/kg, po; format: functional, organism-based; set-up: dose 50 mg/kg; outline: as §6
[32] = system: Mus musculus; assay: Anticonvulsant activity in CF1 albino mouse assessed as protection against maximal electroshock-induced seizures at 300 mg/kg, ip after 0.5 hrs; format: functional, organism-based; set-up: dose 300 mg/kg; outline: as §4
[33] = system: Rattus norvegicus; assay: Neurotoxicity in albino Sprague-Dawley rat at 50 mg/kg, po; format: toxicity, organism-based; set-up: dose 50 mg/kg, route oral; conditions: in vivo; outline: as §7
[34] = system: Rattus norvegicus; assay: Anticonvulsant activity in albino Sprague-Dawley rat assessed as protection against scMet-induced seizures at 50 mg/kg, po after 4 hrs; format: functional; outline: as §6
[35] = system: Rattus norvegicus; assay: Anticonvulsant activity in albino Sprague-Dawley rat assessed as protection against maximal electroshock-induced seizures at 50 mg/kg, po after 4 hrs; format: functional, organism-based; set-up: dose 50 mg/kg; outline: as §2

Structure (SMILES): CC1(C)C(C)(C)C1(Cl)C(N)=O
- PI [1]: >2.1
- Activity [2]: 75%
- ED50 [3]: 97 mg/kg
- TD50 [4]: > 200 mg/kg
- Activity [5]: Non-toxic
- Activity [6]: Toxic
- Activity [7]: Non-toxic
- Activity [8]: Non-toxic
- Activity [9]: Toxic
- Activity [10]: 50%
- Activity [11]: inactive
- Activity [12]: Non-toxic
- ED50 [13]: 27 mg/kg
- Activity [14]: 50%
- Activity [15]: Non-toxic
- Activity [16]: Non-toxic
- Activity [17]: Non-toxic
- Activity [18]: Non-toxic
- Activity [19]: Non-toxic
- Activity [20]: Non-toxic
- Activity [21]: Non-toxic
- Activity [22]: 25%
- PI [23]: >7.8
- Activity [24]: Non-toxic
- Activity [25]: 75%
- Activity [26]: 25%
- Activity [27]: 25%
- Activity [28]: Non-toxic
- Activity [29]: Non-toxic
- Activity [30]: Non-toxic
- Activity [31]: Active
- Activity [32]: Toxic
- Activity [33]: Not Active
- Activity [34]: inactive
- Activity [35]: inactive
